In ChEMBL document CHEMBL4266041, “Hydroxybiphenylamide GroEL/ES Inhibitors Are Potent Antibacterials against Planktonic and Biofilm Forms of Staphylococcus aureus” (J Med Chem, 2018):

Tests used:
[1] = target: T1, E. coli GroEL/ES (Escherichia coli, UniProt P0A6F5); experiment: Inhibition of Escherichia coli GroEL expressed in Escherichia coli DH5alpha/Escherichia coli GroES expressed in Escherichia coli BL21 (DE3) assessed as reduction in GroEL/GroES-mediated denatured rhodanese refolding after 45 mins by spectrometric analysis
T1 sequence (P0A6F5 whole entry, looked up): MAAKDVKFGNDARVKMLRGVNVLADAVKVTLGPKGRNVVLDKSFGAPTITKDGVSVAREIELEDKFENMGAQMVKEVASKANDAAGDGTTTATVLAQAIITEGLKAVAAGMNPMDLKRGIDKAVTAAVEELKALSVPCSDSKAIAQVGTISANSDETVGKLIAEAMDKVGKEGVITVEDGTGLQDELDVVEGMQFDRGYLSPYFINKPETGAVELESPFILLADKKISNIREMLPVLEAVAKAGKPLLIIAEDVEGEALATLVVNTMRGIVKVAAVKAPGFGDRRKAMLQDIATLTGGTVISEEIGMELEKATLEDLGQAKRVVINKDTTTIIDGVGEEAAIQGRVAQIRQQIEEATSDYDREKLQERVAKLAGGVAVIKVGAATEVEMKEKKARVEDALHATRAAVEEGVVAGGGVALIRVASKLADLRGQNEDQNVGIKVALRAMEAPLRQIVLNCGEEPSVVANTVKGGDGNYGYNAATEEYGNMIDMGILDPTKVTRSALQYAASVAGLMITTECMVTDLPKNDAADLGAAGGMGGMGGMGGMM
How it was run: (§1)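 Uses E. coli GroEL/ES with a denatured MDH or rhodanese reporter. GroEL first forms a binary complex with the denatured reporter. Refolding is started by adding ATP and GroES, then reporter enzyme activity is read. DMSO is the negative control. IC50 values from replicate curves are log-averaged after ROUT outlier screening.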

[2] = test system: Staphylococcus aureus; experiment: Antibacterial activity against methicillin-resistant Staphylococcus aureus ATCC BAA-44 after 6 to 8 hrs by bacterial proliferation assay; format: functional, organism-based
[3] = test system: Klebsiella pneumoniae; experiment: Antibacterial activity against Klebsiella pneumoniae ATCC 13883 after 6 to 8 hrs by bacterial proliferation assay; format: functional, organism-based
How it was run: (§2)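 Bacterial growth inhibition in liquid culture. The highest concentration tested was 100 µM. The mean was back-calculated from the average log value. Values above the top concentration were set 0.1 log unit higher.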

[4] = test system: HEK293; experiment: Cytotoxicity against HEK293 cells assessed as reduction in cell viability after 48 hrs by Alamar Blue reporter assay; settings: human, hek293, 48 h
[5] = Inhibition of refolded MDH (unknown origin) preincubated with Escherichia coli GroEL/GroES for 45 mins in absence of compound followed by compound addition and measured for 20 to 35 mins by spectrometric analysis
[6] = test system: Enterococcus faecium; experiment: Antibacterial activity against Enterococcus faecium ATCC 19434 after 24 hrs by bacterial proliferation assay; format: functional, organism-based; settings: ATCC 19434, 24 h
[7] = target: HSP60/HSP10 (Homo sapiens, UniProt P10809); experiment: Inhibition of human N-terminal octa-His-tagged HSP60 expressed in Escherichia coli Rosetta(DE3) pLysS/human HSP10 expressed in Escherichia coli Rosetta(DE3) assessed as reduction in HSP60/HSP10-mediated denatured MDH refolding after 40 to 60 mins by spectrometric analysis
HSP60/HSP10, sequence (P10809 whole entry): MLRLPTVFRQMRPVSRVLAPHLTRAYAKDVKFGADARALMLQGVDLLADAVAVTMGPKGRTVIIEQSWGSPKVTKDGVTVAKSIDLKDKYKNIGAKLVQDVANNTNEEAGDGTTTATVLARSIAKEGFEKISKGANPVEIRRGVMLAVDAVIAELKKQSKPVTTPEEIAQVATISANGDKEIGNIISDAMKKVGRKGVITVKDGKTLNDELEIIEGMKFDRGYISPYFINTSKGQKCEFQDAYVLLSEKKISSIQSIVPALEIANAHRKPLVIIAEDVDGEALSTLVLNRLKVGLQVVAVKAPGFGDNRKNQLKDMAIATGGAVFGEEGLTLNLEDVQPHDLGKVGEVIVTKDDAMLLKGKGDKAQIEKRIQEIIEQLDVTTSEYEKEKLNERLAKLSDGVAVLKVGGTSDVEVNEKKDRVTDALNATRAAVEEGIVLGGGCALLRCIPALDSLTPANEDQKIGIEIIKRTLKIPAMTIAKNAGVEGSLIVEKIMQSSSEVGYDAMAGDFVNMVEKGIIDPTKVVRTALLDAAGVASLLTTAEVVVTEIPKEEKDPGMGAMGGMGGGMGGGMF
HSP60/HSP10, sequence (P61604 whole entry, further chain): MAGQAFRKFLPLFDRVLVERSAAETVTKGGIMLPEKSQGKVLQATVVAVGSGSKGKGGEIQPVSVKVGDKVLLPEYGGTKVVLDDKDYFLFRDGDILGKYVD
How it was run: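 Human HSP60/10 refolding of denatured MDH, run the same way as the GroEL/ES-dMDH assay. A binary complex of chaperonin and denatured MDH is formed, and refolding is started with ATP and HSP10. MDH activity is the read-out. DMSO is the negative control. IC50 values from replicate curves are log-averaged after ROUT outlier screening.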

[8] = test system: Acinetobacter baumannii; experiment: Antibacterial activity against Acinetobacter baumannii ATCC 19606 after 24 hrs by bacterial proliferation assay; format: functional, organism-based; settings: ATCC 19606 = CIP 70.34 = JCM 6841, 24 h; how it was run: as §2
[9] = test system: Staphylococcus aureus; experiment: Antibacterial activity against Staphylococcus aureus ATCC 25923 after 6 to 8 hrs by bacterial proliferation assay; format: functional, organism-based
[10] = target: T2, Thiosulfate sulfurtransferase (Homo sapiens, UniProt Q16762); experiment: Inhibition of refolded rhodanese (unknown origin) preincubated with Escherichia coli GroEL/GroES for 60 mins in absence of compound followed by compound addition by spectrometric analysis
T2 sequence (Q16762 whole entry): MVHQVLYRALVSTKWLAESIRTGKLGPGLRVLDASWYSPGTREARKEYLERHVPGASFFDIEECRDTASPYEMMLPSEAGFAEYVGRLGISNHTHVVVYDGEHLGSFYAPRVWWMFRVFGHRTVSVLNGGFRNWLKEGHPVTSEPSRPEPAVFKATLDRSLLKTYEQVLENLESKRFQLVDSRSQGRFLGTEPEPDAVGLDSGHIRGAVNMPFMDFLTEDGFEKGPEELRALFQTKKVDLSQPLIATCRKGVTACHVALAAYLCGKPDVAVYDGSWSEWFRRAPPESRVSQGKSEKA

[11] = test system: Enterobacter cloacae; experiment: Antibacterial activity against Enterobacter cloacae subsp. cloacae ATCC 13047 after 24 hrs by bacterial proliferation assay; format: functional, organism-based; settings: subsp. cloacae ATCC 13047, 24 h; how it was run: as §2
[12] = target: T1, E. coli GroEL/ES; experiment: Inhibition of Escherichia coli GroEL expressed in Escherichia coli DH5alpha/Escherichia coli GroES expressed in Escherichia coli BL21 (DE3) assessed as reduction in GroEL/GroES-mediated denatured MDH refolding after 20 to 40 mins by spectrometric analysis; how it was run: as §1
[13] = test system: Pseudomonas aeruginosa; experiment: Antibacterial activity against Pseudomonas aeruginosa ATCC 10145 after 24 hrs by bacterial proliferation assay; format: functional, organism-based; settings: ATCC 10145, 24 h; how it was run: as §2
[14] = Cytotoxicity against human THLE3 cells assessed as reduction in cell viability after 48 hrs by Alamar Blue reporter assay; settings: 48 h
[15] = Staphylococcus aureus, ATCC BAA-44

| Compound | IC50 [1] [µM] | EC50 [2, 15] [µM] | EC50 [3] [µM] | CC50 [4] [µM] | IC50 [5] [µM] | EC50 [6] [µM] | IC50 [7] [µM] | EC50 [8] [µM] | EC50 [9] [µM] | IC50 [10] [µM] | EC50 [11] [µM] | IC50 [12] [µM] | EC50 [13] [µM] | CC50 [14] [µM] | EC50 [2] [µM] |
| --- | --- | --- | --- | --- | --- | --- | --- | --- | --- | --- | --- | --- | --- | --- | --- |
| COc1ccccc1C(=O)Nc1ccc(Sc2nc3ccccc3s2)c(Cl)c1 | > 100 | > 100 | > 100 | > 100 | > 63 | > 100 | > 100 | > 100 | > 100 | > 100 | > 100 | > 100 | > 100 | > 100 |  |
| O=C(Nc1ccccc1)c1ccccc1O [SALICYLANILIDE] | > 100 | 51 | > 100 | > 100 | > 63 | > 100 | > 100 | > 100 | 28 | > 100 | > 100 | > 100 | > 100 | 68 |  |
| O=C(Nc1ccc(Sc2nc3ccccc3s2)c(Cl)c1)c1ccccc1 | > 100 | > 100 | > 100 | 90 | > 63 | > 100 | > 100 | > 100 | 43 | > 100 | > 100 | > 100 | > 100 | 82 |  |
| COc1c(Br)cccc1C(=O)Nc1cccc(Cl)c1 | > 100 | > 100 | > 100 | > 100 | > 63 | > 100 | > 100 | > 100 | > 100 | > 100 | > 100 | > 100 | > 100 | > 100 |  |
| O=C(Nc1cccc(Cl)c1)c1cccc(Br)c1O | > 100 | 2 | > 100 | 32 | > 63 | > 100 | > 100 | > 100 | 1.3 | > 100 | > 100 | > 100 | > 100 | 16 |  |
| O=C(Nc1ccc(Oc2ccc(Cl)cc2)c(Cl)c1)c1cc(I)cc(I)c1O [RAFOXANIDE] | 2.2 |  | > 100 | > 100 | 25 | 0.99 | 2.8 | 31 | 0.32 | > 100 | 40 | 4.3 | > 100 | 24 | 0.34 |
| O=C(Nc1ccc(Sc2nc3ccccc3s2)c(Cl)c1)c1cc(Br)cc(Br)c1 | > 100 | > 100 | > 100 | > 100 | > 63 | > 100 | > 100 | > 100 | > 100 | > 100 | > 100 | > 100 | > 100 | > 100 |  |
| O=C(Nc1ccc(Sc2nc3ccccc3s2)cc1)c1ccccc1 | > 100 | > 100 | > 100 | > 100 | > 63 | > 100 | > 100 | > 100 | > 100 | > 100 | > 100 | > 100 | > 100 | > 100 |  |
| O=C(Nc1ccc(Sc2nc3ccccc3s2)cc1)c1cccc(Br)c1 | > 100 | > 100 | > 100 | 74 | > 63 | > 100 | > 100 | > 100 | > 100 | > 100 | > 100 | > 100 | > 100 | 82 |  |
| O=C(Nc1cccc(Cl)c1)c1ccccc1O | > 100 | 4.2 | > 100 | 37 | > 63 | > 100 | > 100 | > 100 | 3.1 | > 100 | > 100 | > 100 | > 100 | 16 |  |
| O=C(Nc1ccccc1)c1cc(Br)cc(Br)c1 | > 100 | > 100 | > 100 | > 100 | > 63 | > 100 | > 100 | > 100 | > 100 | > 100 | > 100 | > 100 | > 100 | > 100 |  |
| O=C(Nc1ccc(Sc2nc3ccccc3s2)cc1)c1cc(Br)ccc1O | 30 | 0.14 | > 100 | 42 | > 63 | 19 | > 100 | > 100 | 0.12 | > 100 | > 100 | 38 | > 100 | 12 |  |
